# Measurements of several laboratories.
# Compare with care: the assays were run in different laboratories.
# Target: Tyrosine-protein kinase Lyn (LYN, Homo sapiens, UniProt P07948)
SMILES,test,setting,remaining binding [%]
C[C@@H]1CCN(c2nccc(-c3cnn4ncccc34)n2)C1,binding,1 µM,93
O=c1nc(-c2ccccn2)sc2ccccc12,"cell-free assay, competition with immobilised ligand",1 µM,100
CN(C)c1nccc(-c2cnn3ncccc23)n1,binding,1 µM,83
CCN1CCN(Cc2ccc(C(=O)Nc3ccc(C)c(Oc4ccc5c(c4)CC(=O)N5)c3)cc2C(F)(F)F)CC1,"binding, competition with immobilised ligand",1 µM,52
Nc1ncc2c(n1)-c1c([nH]c3ccc(C#CC4CC4)cc13)CCCC2,"binding, competition with immobilised ligand",1 µM,93
COCCOc1nc(-c2ccc(Cl)nc2)nc2c1CN(C(=O)c1ncn3ccccc13)CC2,"cell-free assay, competition with immobilised ligand",0.1 µM,73
O=C(c1ccc(Nc2nccc(-c3cc4ccccc4s3)n2)cc1)N1CCC(N2CCCC2)CC1,"binding, competition with immobilised ligand",1 µM,97
CN(CCCC(F)(F)F)c1nccc(-c2cnn3ncccc23)n1,binding,1 µM,86
O=C(Nc1cnc(Oc2ccc(F)cc2)nc1)N1CCc2ncccc2[C@@H]1c1ccc(F)cc1,"cell-free assay, competition with immobilised ligand",1 µM,82
O=C(NCCCN1CCOCC1)c1ccc(Nc2ncc(Cl)c(-c3ccc(Cl)s3)n2)cc1,"binding, competition with immobilised ligand",1 µM,87
c1cnn2ncc(-c3ccnc(N4CCC45COC5)n3)c2c1,binding,1 µM,88
C[C@@H](c1ccc(-n2cnc3c(N)ncnc32)cc1)N1CCc2nn(C)c(Cc3ccccc3)c2C1=O,"binding, competition with immobilised ligand",0.1 µM,100
Cc1cnn2ncc(-c3ccnc(N(C)C)n3)c2c1,binding,1 µM,92
Nc1cnc(N2CCc3cc(S(=O)(=O)Nc4c(F)cc(Cl)cc4F)cc(N4CCCC4=O)c32)nc1,"cell-free assay, competition with immobilised ligand",1 µM,88
N[C@@H]1CCN(c2nccc(-c3cnn4ncccc34)n2)C1,binding,1 µM,100
CSc1cccnc1N1CCN(Cc2nc3ccccc3[nH]2)CC1,"cell-free assay, competition with immobilised ligand",1 µM,95
COc1cnc(Nc2cccc(S(N)(=O)=O)c2)nc1N1CCN(c2ccccc2)CC1,"binding, competition with immobilised ligand",1 µM,92
CN(C)C(=O)Cn1cc(-c2nc([C@@](C)(c3ccc(-c4cnc(N)nc4)cc3)C3CC3)no2)cn1,"cell-free assay, competition with immobilised ligand",1 µM,87
CN(C)c1ncc(F)c(-c2cnn3ncccc23)n1,binding,1 µM,100
Cc1ccc(-n2nc(C(C)(C)C)cc2NC(=O)Nc2ccc(-n3c(N)c(C(N)=O)c4nc5ccc(NCCCN)cc5nc43)cc2)cc1,"cell-free assay, competition with immobilised ligand",1 µM,0.5
O=C(NCC1CCOCC1)c1n[nH]cc1NC(=O)c1c(F)cccc1F,"binding, competition with immobilised ligand",1 µM,92
CCCCN(CCCC)C(=O)CN1C[C@@H](c2cc(OC)c3c(c2)OCO3)[C@H](C(=O)O)[C@H]1CC(C)(C)CCC,"cell-free assay, competition with immobilised ligand",1 µM,75.1
Cc1cnc(Nc2ccc(C(=O)N3CCC(N4CCCC4)CC3)cc2)nc1-c1cc2ccccc2s1,"binding, competition with immobilised ligand",1 µM,78
C=CC(=O)N1CCC(C(=O)NCC(=O)N2CCN(c3nc(-c4cnc(N)nc4C(F)F)nc(N4CCOCC4)n3)CC2)CC1,"binding, competition with immobilised ligand",1 µM,100
